According to ChEMBL document CHEMBL1158182, “Antifungal activity of chalcones: a mechanistic study using various yeast strains” (Eur J Med Chem, 2008):

Assays:
Type in all cases: functional
Ogataea angusta [1] = experiment: Antifungal activity against Hansenula polymorpha CRD2 with leu2 CDR2 genotype by agar dilution method
How it was run: (§1)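 H. polymorpha strains were tested by agar dilution on rich YPD agar at 37 °C. Compound stocks in 96% EtOH were mixed into the medium to give […]. Cells were suspended in water, serially diluted to 10^9, 10^7, 10^5 and 10^3 cells/ml, and applied to the agar with a metal replicator. MIC was read from growth.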

Kluyveromyces lactis [2] = experiment: Antifungal activity against Kluyveromyces lactis 2-18B with MATalpha metA1 ura3 leu2 genotype by agar dilution method
How it was run: (§2)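 S. cerevisiae and K. lactis strains were tested by agar dilution on rich YPD agar at 30 °C. Compound stocks in 96% EtOH were added to the medium to give […]. Cells were suspended in water, serially diluted to 10^9–10^3 cells/ml, and plated with a metal replicator. MIC was read from growth.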

Saccharomyces cerevisiae [3] = experiment: Antifungal activity against diploid Saccharomyces cerevisiae 29a by agar dilution method; how it was run: as §2
Kluyveromyces lactis [4] = experiment: Antifungal activity against Kluyveromyces lactis 1-6A with MATalpha uraA lys arg genotype by agar dilution method; how it was run: as §2
Ogataea angusta [5] = experiment: Antifungal activity against Hansenula polymorpha MC1 with met2 cys1 genotype by agar dilution method; how it was run: as §1
Saccharomyces cerevisiae [6] = experiment: Antifungal activity against haploid Saccharomyces cerevisiae 2180 by agar dilution method; how it was run: as §2
Ogataea angusta [7] = experiment: Antifungal activity against Hansenula polymorpha CD1 with ade1 leu2 cds1 genotype by agar dilution method; how it was run: as §1
Ogataea angusta [8] = experiment: Antifungal activity against Hansenula polymorpha M4 with met4 genotype by agar dilution method; how it was run: as §1
Saccharomyces cerevisiae [9] = experiment: Antifungal activity against haploid Saccharomyces cerevisiae 1S by agar dilution method; how it was run: as §2
Ogataea angusta [10] = experiment: Antifungal activity against Hansenula polymorpha AS1 with arg1 gsh2delta genotype by agar dilution method; how it was run: as §1
Ogataea angusta [11] = experiment: Antifungal activity against Hansenula polymorpha 2a with arg1 leu2 ura3 cys1 genotype by agar dilution method; how it was run: as §1
Ogataea angusta [12] = experiment: Antifungal activity against Hansenula polymorpha D22 with arg1/arg1 ade1/ADE1 leu2/leu2 URA3/ura3 CYS1/cys1 genotype by agar dilution method; how it was run: as §1
Saccharomyces cerevisiae [13] = experiment: Antifungal activity against haploid Saccharomyces cerevisiae 1169 by agar dilution method; how it was run: as §2
Ogataea angusta [14] = experiment: Antifungal activity against Hansenula polymorpha 2b with arg1 ade1 leu2 genotype by agar dilution method; how it was run: as §1
Saccharomyces cerevisiae [15] = experiment: Antifungal activity against haploid Saccharomyces cerevisiae YSH1170 by agar dilution method; how it was run: as §2
Ogataea angusta [16] = experiment: Antifungal activity against Hansenula polymorpha R3 with rgh3 genotype by agar dilution method; how it was run: as §1
Saccharomyces cerevisiae [17] = experiment: Antifungal activity against haploid Saccharomyces cerevisiae Sigma 1278b by agar dilution method; how it was run: as §2
Saccharomyces cerevisiae [18] = experiment: Antifungal activity against haploid Saccharomyces cerevisiae FY4 by agar dilution method; how it was run: as §2
Ogataea angusta [19] = experiment: Antifungal activity against Hansenula polymorpha M2 with met2 genotype by agar dilution method; how it was run: as §1
Saccharomyces cerevisiae [20] = experiment: Antifungal activity against haploid Saccharomyces cerevisiae YSH1171 by agar dilution method; how it was run: as §2
Saccharomyces cerevisiae [21] = experiment: Antifungal activity against haploid Saccharomyces cerevisiae 10560-6B by agar dilution method; how it was run: as §2
Ogataea angusta [22] = experiment: Antifungal activity against Hansenula polymorpha WT1 with ade1 ura3 genotype by agar dilution method; how it was run: as §1
Ogataea angusta [23] = experiment: Antifungal activity against Hansenula polymorpha CD3 with ade1 leu2 cds3 genotype by agar dilution method; how it was run: as §1
Ogataea angusta [24] = experiment: Antifungal activity against Hansenula polymorpha CD2 with ade1 leu2 cds2 genotype by agar dilution method; how it was run: as §1
Kluyveromyces lactis [25] = experiment: Antifungal activity against Kluyveromyces lactis 2-19B with MATalpha ura lys arg genotype by agar dilution method; how it was run: as §2
Saccharomyces cerevisiae [26] = experiment: Antifungal activity against diploid Saccharomyces cerevisiae 1a by agar dilution method; how it was run: as §2
Ogataea angusta [27] = experiment: Antifungal activity against Hansenula polymorpha WT2 with ade1 met6 genotype by agar dilution method; how it was run: as §1
Ogataea angusta [28] = experiment: Antifungal activity against Hansenula polymorpha AU05 with ade3 ura3 genotype by agar dilution method; how it was run: as §1

Measured: MIC

COc1ccc(/C=C/C(=O)c2ccc(Cl)cc2)cc1
> 40 µg/mL: Ogataea angusta [1] | Kluyveromyces lactis [2] | Saccharomyces cerevisiae [3] | Kluyveromyces lactis [4] | Ogataea angusta [5] | Saccharomyces cerevisiae [6] | Ogataea angusta [7] | Ogataea angusta [8] | Saccharomyces cerevisiae [9] | Ogataea angusta [10] | Ogataea angusta [11] | Ogataea angusta [12] | Saccharomyces cerevisiae [13] | Ogataea angusta [14] | Saccharomyces cerevisiae [15] | Ogataea angusta [16] | Saccharomyces cerevisiae [17] | Saccharomyces cerevisiae [18] | Ogataea angusta [19] | Saccharomyces cerevisiae [20] | Saccharomyces cerevisiae [21] | Ogataea angusta [22] | Ogataea angusta [23] | Ogataea angusta [24] | Kluyveromyces lactis [25] | Saccharomyces cerevisiae [26] | Ogataea angusta [27] | Ogataea angusta [28]

COc1cccc(/C=C/C(=O)c2ccc(Cl)cc2)c1
> 40 µg/mL: Ogataea angusta [1] | Kluyveromyces lactis [2] | Saccharomyces cerevisiae [3] | Kluyveromyces lactis [4] | Ogataea angusta [5] | Saccharomyces cerevisiae [6] | Ogataea angusta [7] | Ogataea angusta [8] | Saccharomyces cerevisiae [9] | Ogataea angusta [10] | Ogataea angusta [11] | Ogataea angusta [12] | Saccharomyces cerevisiae [13] | Ogataea angusta [14] | Saccharomyces cerevisiae [15] | Ogataea angusta [16] | Saccharomyces cerevisiae [17] | Saccharomyces cerevisiae [18] | Ogataea angusta [19] | Saccharomyces cerevisiae [20] | Saccharomyces cerevisiae [21] | Ogataea angusta [22] | Ogataea angusta [23] | Ogataea angusta [24] | Kluyveromyces lactis [25] | Saccharomyces cerevisiae [26] | Ogataea angusta [27] | Ogataea angusta [28]

COc1ccc(/C=C/C(=O)c2ccc(Cl)cc2)cc1O
> 40 µg/mL: Ogataea angusta [1] | Kluyveromyces lactis [2] | Saccharomyces cerevisiae [3] | Kluyveromyces lactis [4] | Ogataea angusta [5] | Saccharomyces cerevisiae [6] | Ogataea angusta [7] | Ogataea angusta [8] | Saccharomyces cerevisiae [9] | Ogataea angusta [10] | Ogataea angusta [11] | Ogataea angusta [12] | Saccharomyces cerevisiae [13] | Ogataea angusta [14] | Saccharomyces cerevisiae [15] | Ogataea angusta [16] | Saccharomyces cerevisiae [17] | Saccharomyces cerevisiae [18] | Ogataea angusta [19] | Saccharomyces cerevisiae [20] | Saccharomyces cerevisiae [21] | Ogataea angusta [22] | Ogataea angusta [23] | Ogataea angusta [24] | Kluyveromyces lactis [25] | Saccharomyces cerevisiae [26] | Ogataea angusta [27] | Ogataea angusta [28]

O=C(/C=C/c1ccc([N+](=O)[O-])cc1)c1ccc(Cl)cc1
> 40 µg/mL: Ogataea angusta [1] | Kluyveromyces lactis [2] | Saccharomyces cerevisiae [3] | Kluyveromyces lactis [4] | Ogataea angusta [5] | Saccharomyces cerevisiae [6] | Ogataea angusta [7] | Ogataea angusta [8] | Saccharomyces cerevisiae [9] | Ogataea angusta [10] | Ogataea angusta [11] | Ogataea angusta [12] | Saccharomyces cerevisiae [13] | Ogataea angusta [14] | Saccharomyces cerevisiae [15] | Ogataea angusta [16] | Saccharomyces cerevisiae [17] | Saccharomyces cerevisiae [18] | Ogataea angusta [19] | Saccharomyces cerevisiae [20] | Saccharomyces cerevisiae [21] | Ogataea angusta [22] | Ogataea angusta [23] | Ogataea angusta [24] | Kluyveromyces lactis [25] | Saccharomyces cerevisiae [26] | Ogataea angusta [27] | Ogataea angusta [28]

Cc1ccc(/C=C/C(=O)c2ccc(Cl)cc2)cc1
> 40 µg/mL: Ogataea angusta [1] | Kluyveromyces lactis [2] | Saccharomyces cerevisiae [3] | Kluyveromyces lactis [4] | Ogataea angusta [5] | Saccharomyces cerevisiae [6] | Ogataea angusta [7] | Ogataea angusta [8] | Saccharomyces cerevisiae [9] | Ogataea angusta [10] | Ogataea angusta [11] | Ogataea angusta [12] | Saccharomyces cerevisiae [13] | Ogataea angusta [14] | Saccharomyces cerevisiae [15] | Ogataea angusta [16] | Saccharomyces cerevisiae [17] | Saccharomyces cerevisiae [18] | Ogataea angusta [19] | Saccharomyces cerevisiae [20] | Saccharomyces cerevisiae [21] | Ogataea angusta [22] | Ogataea angusta [23] | Ogataea angusta [24] | Kluyveromyces lactis [25] | Saccharomyces cerevisiae [26] | Ogataea angusta [27] | Ogataea angusta [28]
